# The list is not random: actives were taken first. Their share in the collection is about 12%.
# MT stabilize HCS: microtubule stabilizers in HeLa cells; AID 2205; HeLa tubulin immunostaining HCS, 24 h; share of cells brighter than vehicle mean+2SD; % tubulin-high responders, % at 10 µM; 200,000 tested, 0.83% active;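 active means plate Z-score above 3 for both tubulin-high and condensed-nucleus cell shares, with cell loss under 80%, at 10 µM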;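 further: anti alpha tubulin signal scored within the nucleus-defined area of each cell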
# bCat nuc transl: alters nuclear translocation of beta-catenin in HeLa cells | nuclear translocation activity, % at 5 µM | immunofluorescence imaging | 190,000 tested, 0.3% active | AID 1665;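 active means nuclear translocation activity above 50% at 5 µM, with a well cell count of 50 or more; inconclusive means wells under 50 cells across six images, flagged as toxic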;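 further: per-cell ratio of nuclear to cytoplasmic median beta-catenin stain intensity; plate controls were DMSO negative control for no effect and GSK-3 inhibitor IX positive control for full effect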
#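 Test system: human HeLa cells, endogenous beta-catenin. Times: 24 h compound exposure, 37°C. Measured by: beta-catenin immunofluorescence imaging with DAPI.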
# CHOP inh: CHOP inhibition in unfolded protein response | inhibition, % at 10 µM | CHO-K1 CHOP-promoter luciferase, tunicamycin-induced, 15-18 h | 220,000 tested, 3.8% active | AID 2732;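 active means compounds that reduced the stress-induced luciferase reporter signal by more than about 70% of percent inhibition, limit read from the data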;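 further: 0% = tunicamycin plus vehicle and 100% = wells without tunicamycin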
# Autophagy HCS: alters autophagy in cells | calls only at 10 µM (by protocol) | 190,000 tested, 0.98% active | MEF GFP-LC3 puncta imaging; test concentration mostly 10 µM;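 active means percentage of spot-positive cells more than 3 SD above its plate mean, without a fluorescence outlier flag or 80% toxicity; inconclusive means no clear call, values can overlap the other calls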;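 further: spot-positive cell cutoff set from DMSO-treated cells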
# L major viab: inhibitors of Leishmania major promastigote growth; Leishmania major promastigotes, resazurin fluorescence viability; inhibition, % at 10 µM; 200,000 tested, 9% active; AID 1063; in the data active means inhibition above about 50%;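 further: promastigotes grown with compound for 44 hours at 28 °C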
# Dynein transport: blocks dynein driven cargo transport along microtubules | AID 1381 | 3617.4 mouse cells, GR-EGFP nuclear translocation imaging; test concentration mostly 20 µM; stimulated with dexamethasone, 1 µM; active compounds read low | z-score, hits read low | 220,000 tested, 0.47% active;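 active means plate z-score of nuclear minus cytoplasmic receptor signal below a set negative limit, without overly bright fluorescence or cell loss, cut at about -3.5 in these data, passing the limit was not always enough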;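 further: z-score of nuclear minus cytoplasmic ring GR-EGFP intensity difference per well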
#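 Buffer or medium – tet-free medium with charcoal-stripped serum · Signal – automated 10x imaging of fixed Hoechst-stained cells · Also added – dexamethasone agonist, 1.0 µM final, for 30 min · Incubation – induction 48 h, compound 1 h, agonist 30 min · Read-out – GR-EGFP nuclear translocation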
# CHOP inh conf: confirmation of CHOP induction inhibitors; 2,100 tested, 45% active; CHO-CHOP promoter luciferase reporter, tunicamycin-induced, luminescence; shares compounds with CHOP inh; inhibition, % at 10 µM;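 active means mean of three repeat readings of reporter signal inhibition above a set limit, cut at about 70% in these data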;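 further: 0% = tunicamycin plus vehicle and 100% = wells lacking tunicamycin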
# Active calls of the source: *; i = inactive; ? = inconclusive; nt = no result given.
SMILES,MT stabilize HCS,bCat nuc transl,CHOP inh,Autophagy HCS,L major viab,Dynein transport,CHOP inh conf
O=C(Nc1ccccc1NC(=O)NC1CCCCC1)NC1CCCCC1,2,-1,104*,i,23,-0.046,114*
O=C(O)c1ccc(N/N=C/c2ccc3nccnc3c2)cc1,nt,-1,101*,nt,nt,0.41,116*
COc1ccc(NC(=O)c2cc(-c3cc(C)cc(C)c3O)n[nH]2)cc1Cl,17,0,104*,i,100*,0.65,102*
O=C(NCc1ccccc1F)c1ccc(S(=O)(=O)Nc2cccc(C(F)(F)F)c2)cc1,4,0,20,i,-1,-0.051,nt
COc1cc(/C=C2\COC/C(=C\c3cc(OC)c(OC)c(OC)c3)C2=O)cc(OC)c1OC,nt,-1,106*,nt,nt,-6.6*,111*
O=C(Nc1cccc(-c2nc3ccccc3[nH]2)c1)c1cccc(NC(=O)c2ccco2)c1,12,1,107*,i,82*,1.1,-20
CC(=O)OCCCNc1cc(Sc2nc3ccccc3s2)c2nonc2c1[N+](=O)[O-],3,-1,109*,i,65*,-3.4,13
Cc1ccc(C2C(/C=C3/SC(=S)NC3=O)=C(c3cccs3)Oc3ccccc32)cc1 (stereo unspecified),1,nt,99*,i,-2,-1.9,-29
CC1(C)CC(=O)C2=C(C1)Nc1ccccc1NC2c1cccnc1 (stereo unspecified),nt,0,10,nt,nt,nt,nt
Cc1ccc2[nH]c(=O)c(C3C(C#N)=C(N)Oc4c3ccc3cccnc43)cc2c1 (stereo unspecified),1,26,97*,i,96*,-0.19,28
CCOc1ccc(/C=N/NC(=O)Cc2csc(Nc3cccc(C(F)(F)F)c3)n2)cc1,4,-2,106*,i,12,-0.59,32
O=C1NCC(O)=C1C=Nc1ccccc1O,nt,-4,7,nt,nt,-0.43,nt
CCOC(=O)c1cc2sccc2n1CC(=O)N1CCN(C(=O)c2ccco2)CC1,7,-2,-4,i,1,0.32,nt
COc1ccc2nc(SCCN(C)C)[nH]c2c1,2,0,4,i,-4,0.9,nt
CC[C@H](C)[C@H](NC(=O)c1ccc(Cl)cc1)C(=O)OCC(=O)c1ccc2c(c1)NC(=O)CO2,1,nt,105*,i,100*,-0.62,30
CC1(C)CC(CC(=O)Nc2nccs2)(c2ccccc2)CCO1 (stereo unspecified),4,-4,9,i,-3,-0.92,nt
O=C1C2C=CC=CC2=NC(=S)N1CCN1CCC(=C(c2ccc(F)cc2)c2ccc(F)cc2)CC1 (stereo unspecified),nt,nt,-1,nt,nt,nt,nt
C=C(C)CN(CC)C(=O)CCc1nnc(CCc2c[nH]c3ccccc23)o1,2,0,24,i,3,0.66,nt
Oc1ccc(Br)cc1-c1nc2cnccn2c1NC1CCCCC1,2,2,98*,i,85*,-0.73,87*
Cc1ccc(S(=O)(=O)N2CCN(CC(=O)N/N=C\c3ccc(Cl)c([N+](=O)[O-])c3)CC2)cc1,4,0,18,i,15,-0.37,nt
O=C(Nc1ccc(-c2nc3ccccc3[nH]2)cc1)c1ccc2c(c1)OCO2,2,-1,105*,i,5,0.73,27
CCOC(=O)/C=C/S(=O)(=O)c1ccc(NC(C)=O)cc1,4,-7,nt,i,-4,-3.1,121*
COc1nc(NCc2cccnc2)nc(OC)n1,4,-3,8,i,0,-0.21,nt
CCN(CC)c1ccc(/C=N/N(c2ccccc2)c2ccccc2)c(O)c1,4,0,14,i,-8,-0.2,nt
O=C(NCC1CCCO1)C1CCN(S(=O)(=O)N2CCCC2)CC1 (stereo unspecified),2,0,3,i,-5,0.36,nt
CCOC(=O)c1c(NC(=O)CSc2nnc(C)s2)sc2c1CCN(C)C2,4,nt,50,i,14,-1.2,nt
CCc1nc2c(cnn2-c2ccc(Cl)cc2)c(=O)n1-c1ccc(OC)cc1,2,0,101*,i,17,-0.99,88*
